UCH37 DUB inh – human UCH37 deubiquitinating enzyme inhibition; inhibition, % (concentration not given with the values); Q9Y5K5; purified proteasome/UCH37, Ub-AMC cleavage fluorescence; hit rate 0.33% among 330,000; AID 588478;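 active = mean inhibition over replicate wells above about 20%, limit read from the data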;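 note: 0% = compound-free wells with enzyme and 100% = wells lacking proteasome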
Target sequence (Q9Y5K5 whole entry, looked up): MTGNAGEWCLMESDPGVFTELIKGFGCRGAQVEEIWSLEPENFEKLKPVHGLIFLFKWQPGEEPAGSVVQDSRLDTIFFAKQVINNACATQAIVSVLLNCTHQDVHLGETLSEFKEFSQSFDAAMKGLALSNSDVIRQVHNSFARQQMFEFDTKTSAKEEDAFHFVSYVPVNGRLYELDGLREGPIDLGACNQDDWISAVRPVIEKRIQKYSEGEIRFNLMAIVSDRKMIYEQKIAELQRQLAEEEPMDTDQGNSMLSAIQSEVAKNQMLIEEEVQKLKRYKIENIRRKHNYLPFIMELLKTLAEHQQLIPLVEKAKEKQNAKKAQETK
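assay system = human UCH37 enzyme supplied as purified proteasome complex | amount = proteasome at 0.15 nM in the dispensed enzyme solution | schedule = 30 min compound-proteasome preincubation then 25 min substrate reaction, room temperature | measured by = fluorescence, ex 355 nm, em 460 nm | benchmarks = no-proteasome wells (full inhibition) and compound-free wells (no inhibition)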
Apaf1 inhib – inhibitors of human Apaf-1 apoptosome. O14727. reconstituted apoptosome caspase-3 activity, DEVD-Rh110 fluorescence. inhibition, % at 20 µM. hit rate 0.71% among 330,000; active = inhibition of at least 40% at 20 µM;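 note: plate controls were DMSO wells for no effect and DEVD-CHO caspase inhibitor wells for full effect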
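Material: biochemical Apaf-1 apoptosome reconstitution. Medium: Hepes buffer, pH 7.5. Also added: cytochrome c activation, bis-DEVD rhodamine 110 substrate. Timing: 30 min compound preincubation, 50 min activation, room temperature. Measured by: rhodamine 110 fluorescence at Ex 480/Em 540 nm.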
PREPL inhibitor – inhibitors of human prolyl oligopeptidase-like enzyme PREPL. Q4J6C6. recombinant PREPL, fluorescence polarization activity-based probe. inhibition, % at 5.96 µM. hit rate 0.68% among 320,000. AID 2751; in the data active = inhibition above about 43%;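 note: 0% = enzyme with DMSO and 100% = wells lacking enzyme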
UBC13 polyUb – inhibitors of human UBC13 polyubiquitin chain formation | P61088 | TR-FRET | inhibition, % at 20 µM | hit rate 0.47% among 330,000; in the data active = inhibition above about 45%, passing the limit was not always enough
Target sequence (P61088 whole entry, looked up): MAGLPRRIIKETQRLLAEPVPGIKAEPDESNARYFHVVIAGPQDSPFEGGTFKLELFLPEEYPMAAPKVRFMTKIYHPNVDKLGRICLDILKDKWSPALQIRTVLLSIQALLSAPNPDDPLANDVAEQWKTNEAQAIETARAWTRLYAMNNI
UCH37 confirm – reconfirmed inhibitor of human deubiquitinase UCH37. shares compounds with UCH37 DUB inh. Proteasome-bound UCH37, Ub-AMC cleavage fluorescence. inhibition, % at 20 µM. hit rate 27% among 480. AID 624100;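 active = average inhibition over replicates above about 50%, so the earlier screening hit is confirmed, limit read from the data; inactive = the rest, counted as false positives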;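 note: based on cleavage rate fitted by regression over a 30 min kinetic read; 0% = proteasome plus Ub-AMC and 100% = Ub-AMC without proteasome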
The depositor's hits bear a star; / = no result given; ! = a repeat was not active. Sampled rows, rich in hits. Any-hit rate of the full collection: about 1.5%.

SMILES | UCH37 DUB inh | Apaf1 inhib | PREPL inhibitor | UBC13 polyUb | UCH37 confirm
COc1ccc(NC(=O)c2cncc(Br)c2)c(S(=O)(=O)N2CCOCC2)c1 | 35.1* | 0.8 | -5.6 | 0.7 | 5.7
Cc1cc2cc(CNS(=O)(=O)c3ccc4ccccc4c3)ccc2n1C | 2.4 | 16.0 | -4.7 | -9.3 | /
CCCc1nc2c(=O)n(C)c(=O)nc-2n(C)n1 | 99.9* | / | / | / | 100.3*
COc1ccc(C)cc1S(=O)(=O)NCCC1=CCCCC1 | 58.3* | 13.0 | 6.7 | 9.9 | 8.1
Cc1cccc(C(=O)ON=C2CCSc3ccc(C)cc32)c1 | -3.6 | / | / | / | /
COC/C=C/C1=CC2=CC(=O)C(C)(OC(=O)c3cnc4ccccc4n3)C(=O)C2=CN1C1CC1 (stereo not drawn) | 47.3* | 33.2 | 12.4 | -74.2 | 23.8
COc1ccc(C2SCC(=O)N2c2ccc(OC)cc2)cc1 (stereo not drawn) | 3.6 | 0.0 | -13.1 | 9.7 | /
Cc1cc(N=Nc2ccccc2C(=O)O)c(C)c(C)c1O | 25.4* | 12.7 | 1.7 | -296.9 | 39.1
CN(C)/N=C/c1cc([N+](=O)[O-])ccc1O | / | -7.6 | -0.1 | -14.7 | /
CC(C)c1ccc(C(CC(=O)O)N2Cc3ccccc3C2=O)cc1 (stereo not drawn) | 61.6* | -0.1 | -3.9 | 2.0 | 80.5*
CCC(CO)Oc1cc(NCc2ccccn2)c2ncn(C(C)C)c2c1 (stereo not drawn) | 6.1 | -1.3 | 12.2 | 4.0 | /
Cc1[nH]n(-c2ccccc2)c(=O)c1/C=N/O | / | -5.8 | -3.3 | -3.6 | /
Clc1ccc(Nc2nc(-c3ccncc3)cs2)cc1 | 49.4* | -7.5 | 11.0 | -1.6 | 27.1
CC(C)=CCC(C)(C)C1OCCN1C(=O)c1ccccc1 (stereo not drawn) | 63.4* | 2.8 | 7.2 | 5.2 | 67.8*
Cc1ccc(NC(=S)Nc2ccccn2)cc1C | 2.7 | 6.0 | 5.0 | 6.9 | /
CN(C[C@H](c1ccccc1)N(C[C@H](Cc1ccccc1)N(CCc1ccccc1)N=O)N=O)N=O | 37.2* | 8.0 | 4.3 | -7.8 | 9.4
Cc1cc(C(=O)C[N+]2(C)CCOCC2)c(C)n1-c1ccc(Br)cc1 | 44.7* | 4.6 | 2.0 | 6.9 | -0.6
COCCCNC(=S)NNC(=O)c1ccc2c(c1)OCO2 | 37.3* | 2.5 | 1.1 | -11.4 | 21.9
Cc1ccccc1NS(=O)(=O)c1cc(C(=O)NCCC2=CCCCC2)ccc1Cl | 54.7* | 5.9 | 10.4 | 6.5 | 46.7
CC(=O)Nc1ccc(Sc2ccc([N+](=O)[O-])o2)cc1 | 27.7* | / | / | / | 25.8
O=C(O)C(c1ccccc1)N1C(=O)/C(=C\c2ccc(-c3ccccc3Cl)o2)SC1=S (stereo not drawn) | 38.4* | 21.8 | 18.0 | -81.6 | 100.4*
CC(=NNc1nc(C)cc(C)n1)c1ccc(C)o1 | 8.0 | / | / | / | /
CC(CC1CC(C)(C)OC1=O)=NNc1nc(-c2ccccc2)cs1 (stereo not drawn) | 1.0 | / | / | / | /
COc1cccc(C=NNC(=O)C(=O)N2CCCC2)c1O | 5.6 | / | / | / | /
Cc1ccc(-c2cn3nc(C)c(C)nc3n2)cc1 | / | 10.9 | 3.9 | 16.3 | /
SMILES | UCH37 DUB inh | Apaf1 inhib | PREPL inhibitor | UBC13 polyUb | UCH37 confirm
CC(=O)N1CCCc2cc(S(=O)(=O)NCCC3=CCCCC3)ccc21 | 54.5* | 8.9 | -3.0 | 2.7 | 76.1*
COc1ccccc1-c1sc2cc3c(cc2c1-c1ccc(OCCN2CCOCC2)cc1)OCO3 | -27.3 | 23.0 | / | / | /
C#Cc1ccc([C@H]2C=C(C(=O)N3CCOCC3)O[C@@H](OCC)[C@@H]2CCCO)cc1 | 0.0 | 0.1 | 10.1 | 1.7 | /
NC(=O)CC(NC(=O)Cc1ccc(Cl)cc1)c1ccc(NCCc2ccccc2F)c([N+](=O)[O-])c1 (stereo not drawn) | 47.8* | 21.0 | -89.4 | -13.9 | 2.5
O=C(NN=Cc1ccc2ncccc2c1)c1ccco1 | 7.5 | / | / | / | /
COc1ccc(C)cc1S(=O)(=O)N1CCC(C(=O)NCCC2=CCCCC2)CC1 | 32.4* | 9.4 | 19.8 | 7.0 | 5.7
CCOC(=O)c1sc2nc[nH]c(=O)c2c1C | -2.6 | 0.9 | -4.1 | 3.3 | /
C=Cc1c(C)c2cc3[nH]c(cc4nc(cc5nc(cc1[nH]2)C(C)=C5CCC(=O)O)C(CCC(=O)O)=C4C)c(C)c3C=C | 46.8*! | 10.6 | 40.5 | -43.7 | 99.9*
CCCN1C=CC(=CC=C(C#N)C#N)C=C1 | 38.2* | 2.8 | 7.2 | -158.0 | 25.6
O=C1C=C(N(CCO)Cc2ccccc2)c2ccccc2C1=O | 91.6* | / | / | / | 111.4*
CCc1nnc(NS(=O)(=O)c2ccc(Nc3ccc([N+](=O)[O-])c4nonc34)cc2)s1 | 34.6* | 23.4 | 5.2 | -235.4 | 30.6
CN1CCN(N=Cc2nc(-c3ccc(Cl)cc3)n3ccccc23)CC1 | 5.4 | / | / | / | /
